Tested on: bEnd.3 cells
Assay: In vitro cellular uptake in bEnd.3 cells
Type: in vitro ADME
Conditions: for cellular uptake observed by confocal imaging: 10 µM FITC-labelled peptide or free FITC, confocal microscopy
In short: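 bEnd.3 cells were seeded at 5 × 10^4/cm2 for 24 h, untreated or pretreated with poly-lysine (4 kDa, 20 µM, 1 h). They were exposed to 10 µM FITC-peptide or free FITC for 10 min, 30 min or 2 h, washed with cold PBS and fixed in 4 % PFA. Staining was DiD (10 µM, 30 min) or Hoechst, followed by confocal imaging. Flow cytometry was run on trypsinised cells (Ex 488/Em 525 nm). Mean ± SD, n = 3.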

[1] = 10 µM FITC-labelled peptide, 2 h, flow cytometry, n = 3

O=C1OC2(c3ccc(O)cc3Oc3cc(O)ccc32)c2ccc(N=C=S)cc21 [free FITC, reference compound]
cellular uptake observed by confocal imaging (2 h): weak cellular uptake

MAPRGFSCLLLLTGEIDLPVKRRAGGR(d)-Dmt-KF-NH2 [HNRS]
cellular uptake observed by confocal imaging (2 h): weak cellular uptake
adsorption to cell membrane (10 µM FITC-labelled peptide, 10 min, confocal): adsorbed on the plasma membrane
cellular uptake relative to HNSS [1]: 13.9%
fluorescence intensity of cellular uptake relative to HNG [1]: 1.5 fold

From PMC11382307 (Asian Journal of Pharmaceutical Sciences, 2024)
